According to publication PMC10206482 (RSC Advances, 2023):
Converted amounts (≈) assume the structure as drawn.

Tests used:
[1] = test system: lung cell cancer adenocarcinoma (A549); assay: MTT antiproliferative assay, A549; type: cell-based; conditions: Homo sapiens, A549, read-out: Lung cell cancer adenocarcinoma (A549) IC50
How it was run: (§1)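 Colorimetric MTT viability readout, run in parallel on human Huh-7 hepatoma, A549 lung adenocarcinoma and MCF-7 breast cancer cells, and on MDCK canine kidney cells as the non-cancerous model. Test compound at four concentrations (0.1, 1, 10, 100 μM), with Taxol as the positive reference. % viability was plotted against concentration, and IC50 was derived as 50% growth inhibition relative to untreated control.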

human hepatoma (Huh-7) = assay: MTT antiproliferative assay, Huh-7; type: cell-based; conditions: Huh-7, read-out: Human hepatoma (Huh-7) IC50
How it was run: as §1

tubulin = assay: Tubulin polymerization assay; type: biochemical; conditions: for Inhibition (%) of tubulin polymerisation: in vitro tubulin inhibition assay; for IC50: read-out: IC50 tubulin polymerisation; for IC50 / IC50 tubulin polymerisation: as printed in Table 2 and results text
How it was run: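 Turbidimetric tubulin polymerization, using tubulin at 4 mg ml⁻¹. Test compound came from a 2 mM DMSO stock, diluted with water to final 0.1, 1, 10 and 100 μM. Polymerization was started by moving the reaction from 4 °C to a pre-warmed 37 °C plate. Absorbance at 340 nm was followed kinetically at 37 °C (0.5 cm pathlength). CA-4 served as reference.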

[2] = test system: Michigan Cancer Foundation-7 breast cancer (MCF-7); assay: MTT antiproliferative assay, MCF-7; type: cell-based; conditions: Homo sapiens, MCF7, read-out: Michigan cancer foundation-7 breast cancer (MCF-7) IC50
How it was run: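 Human MCF-7 breast cancer cells were exposed to the test compound at 0.1, 1, 10 and 100 μM, with Taxol as positive reference. Viability was read by MTT and plotted as % cell viability against concentration (μM). IC50 is the concentration giving 50% growth inhibition relative to untreated control cells, taken from the dose–response curve.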

[3] = Body weight of tumor-bearing rats during treatment; type: in vivo, Wistar rats; conditions: 2 mg per kg per week, day 0 to day 42
mammary tumors = assay: In vivo DMBA-induced breast cancer model: tumor size and histopathology; parameters: species or system Wistar rats; conditions: after treatment, 2 mg per kg per week
(A549) cells = assay: Morphological assessment of A549 cells; type: cell-based, human; conditions: 100 μM, 48 h, compared to untreated control
How it was run: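 Living cells were examined by inverted light microscopy for morphology changes, after exposure to test compound. Comparators were an untreated control and a Taxol-treated positive control.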

Compound	IC50 [1]	IC50 (human hepatoma (Huh-7))	IC50 (tubulin)	IC50 [2]	IC50 tubulin polymerisation (tubulin)	Inhibition (%) of tubulin polymerisation (tubulin)	Effect on rats' body weights [3]	Histopathology of mammary gland (H&E): inflammatory cells infiltrates (mammary tumors)	Morphological assessment of cells ((A549) cells)
COc1cc(/C=C2\CN(C(C)=O)CC3=C2OC(N)=C(C#N)C3c2ccc(O)c(OC)c2)ccc1O (stereo not shown) [3a, (E)-6-Acetyl-2-amino-3-cyano-8-(4-hydroxy-3-methoxybenzylidene)-4-(4-hydroxy-3-methoxyphenyl)-5,6,7,8-tetrahydro-4H-pyrano[3,2-c]pyridine]	31.6 µM	3.88 µM	15.6 µM	8.87 µM		79%			
CCOc1cc(/C=C2\CN(C(C)=O)CC3=C2OC(N)=C(C#N)C3c2ccc(O)c(OCC)c2)ccc1O (stereo not shown) [3b, (E)-6-Acetyl-2-amino-3-cyano-4-(3-ethoxy-4-hydroxy-phenyl)-8-(3-ethoxy-4-hydroxy-benzylidene)-5,6,7,8-tetrahydro-4H-pyrano[3,2-c]pyridine]	15.5 µM	6.54 µM	4.03 µM	6.13 µM	4.03 µg/mL (≈ 8 µM)	81%	did not have a significant effect	intensity of inflammatory cells infiltrates decreased	apparent cell toxicity
CC(=O)N1CC2=C(OC(N)=C(C#N)C2c2ccc(Cl)cc2)/C(=C/c2ccc(Cl)cc2)C1 (stereo not shown) [3c, (E)-6-Acetyl-2-amino-3-cyano-8-(4-chlorobenzylidene)-4-(4-chlorophenyl)-5,6,7,8-tetrahydro-4H-pyrano[3,2-c]pyridine]	61.2 µM	17.7 µM		6.38 µM					
CC(=O)N1CC2=C(OC(N)=C(C#N)C2/C=C/c2ccccc2)/C(=C/C=C/c2ccccc2)C1 (stereo not shown) [3d, (E)-6-Acetyl-2-amino-3-cyano-8-((E)-3-phenylallylidene)-4-((E)-styryl)-5,6,7,8-tetrahydro-4H-pyrano[3,2-c]pyridine]		20.7 µM							
COc1cc(/C=C2\CN(C(C)=O)CC3=C2NC(=S)NC3c2ccc(O)c(OC)c2)ccc1O (stereo not shown) [4a, (E)-6-Acetyl-8-(4-hydroxy-3-methoxybenzylidene)-4-(4-hydroxy-3-methoxyphenyl)-1,3,4,5,7,8-hexahydro-2H-pyrido[4,3-d]pyrimidin-2-thione]	46.9 µM	2.48 µM		8.01 µM					
CCOc1cc(/C=C2\CN(C(C)=O)CC3=C2NC(=S)NC3c2ccc(O)c(OCC)c2)ccc1O (stereo not shown) [4b, (E)-6-Acetyl-8-(3-ethoxy-4-hydroxybenzylidene)-4-(3-ethoxy-4-hydroxyphenyl)-1,3,4,5,7,8-hexahydro-2H-pyrido[4,3-d]pyrimidin-2-thione]	42.3 µM	7.27 µM		16 µM					
CC(=O)O[C@H]1C(=O)[C@@]2(C)[C@H]([C@H](OC(=O)c3ccccc3)[C@]3(O)C[C@H](OC(=O)[C@H](O)[C@@H](NC(=O)c4ccccc4)c4ccccc4)C(C)=C1C3(C)C)[C@]1(OC(C)=O)CO[C@@H]1C[C@@H]2O [Taxol, reference compound]	38.1 µM	6.68 µM		12.3 µM			did not have a significant effect	intensity of inflammatory cells infiltrates decreased	apparent cell toxicity

More lines, main results first:

IC50 [1]	IC50 (human hepatoma (Huh-7))	IC50 (tubulin)	IC50 [2]	IC50 tubulin polymerisation (tubulin)	Compound	Inhibition (%) of tubulin polymerisation (tubulin)	Effect on rats' body weights [3]	Histopathology of mammary gland (H&E): inflammatory cells infiltrates (mammary tumors)	Morphological assessment of cells ((A549) cells)
20.3 µM	5.47 µM	6.06 µM	5.27 µM		COc1cc(/C=C2\CN(C(C)=O)CC3C2=NN(c2ccccc2)C3c2ccc(O)c(OC)c2)ccc1O (stereo not shown) [5a, (E)-5-Acetyl-7-(4-hydroxy-3-methoxybenzylidene)-3-(4-hydroxy-3-methoxyphenyl)-2-phenyl-2,3,3a,4,6,7-hexahydro-5H-pyrazolo[4,3-c]pyridine]	76%			
15.2 µM	2.23 µM	12.6 µM	9.04 µM		CCOc1cc(/C=C2\CN(C(C)=O)CC3C2=NN(c2ccccc2)C3c2ccc(O)c(OCC)c2)ccc1O (stereo not shown) [5b, (E)-5-Acetyl-7-(3-ethoxy-4-hydroxybenzylidene)-3-(3-ethoxy-4-hydroxyphenyl)-2-phenyl-2,3,3a,4,6,7-hexahydro-5H-pyrazolo[4,3-c]pyridine]	70%			
